Data as given in ChEMBL document CHEMBL4130555, “Heterodimeric Diterpenoids Isolated from Euphorbia ebracteolata Roots and Their Inhibitory Effects on α-Glucosidase” (J Nat Prod, 2017).

Assays:
A549 = assay: Cytotoxicity against human A549 cells by MTT assay; assay type: functional, cell-based
BGC-823 = assay: Cytotoxicity against human BGC823 cells by MTT assay; assay type: functional, cell-based
HCT-8 = assay: Cytotoxicity against human HCT8 cells by MTT assay; assay type: functional, cell-based
[1] = Inhibition of acetyltransferase activity of Mycobacterium tuberculosis H37Rv GlmU expressed in Escherichia coli BL21(DE3) using acetylcoA as substrate after 30 mins
A2780 = assay: Cytotoxicity against human A2780 cells by MTT assay; assay type: functional, cell-based
Bel-7402 = assay: Cytotoxicity against human Bel7402 cells by MTT assay; assay type: functional, cell-based
[2] = Inhibition of baker's yeast alpha-glucosidase using p-nitrophenyl-alpha-D-glucopyranoside as substrate preincubated for 0.5 hrs followed by substrate addition measured for 0.5 hrs; set-up: species or system Saccharomyces cerevisiae
How it was run: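 Enzyme activity measured with p-NPG as substrate, acarbose run alongside as positive control; procedure follows a previously published protocol.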

[3] = Non-competitive inhibition of baker's yeast alpha-glucosidase using p-nitrophenyl alpha-D-glucopyranoside as substrate preincubated for 0.5 hrs followed by substrate addition measured for 0.5 hrs by Lineweaver-Burk plot analysis; set-up: species or system Saccharomyces cerevisiae

Work on `C=C[C@@]1(C)CC[C@]2(C)c3cc4c(c(C)c3CC[C@H]2C1)O[C@@H]1C2=C(C)C(=O)O[C@@]2(O4)[C@H](O)[C@H]2[C@]3(C)CCCC(C)(C)[C@H]3CC[C@@]12O` yielded an IC50 (A549) greater than 100 µM, an IC50 (BGC-823) greater than 100 µM and an IC50 (HCT-8) greater than 100 µM. It also gave an IC50 [1] of 41.9 µM, an IC50 (A2780) greater than 100 µM and an IC50 (Bel-7402) greater than 100 µM. The IC50 [2] was 50.4 µM.

`C=C[C@@]1(C)CC[C@]2(C)c3cc(O[C@@]45OC(=O)C(C)=C4[C@H]4O[C@]46CC[C@@H]4C(C)(C)CCC[C@@]4(C)[C@@H]6[C@H]5O)c(O)c(C)c3CC[C@H]2C1` gave an IC50 (A549) greater than 100 µM, an IC50 (BGC-823) greater than 100 µM and a Ki [3] of 10.8 µM. For the same molecule, the IC50 (HCT-8) was greater than 100 µM, the IC50 [1] was greater than 100 µM and the IC50 (A2780) was greater than 100 µM. For the same molecule, the IC50 (Bel-7402) was greater than 100 µM and the IC50 [2] was 7.94 µM.

`C[C@H]1O[C@H](O[C@H]2[C@H](O)[C@@H](O)[C@@H](O[C@H]3[C@H](O)[C@@H](O)C(O)O[C@@H]3CO)O[C@@H]2CO)[C@H](O)[C@@H](O)[C@@H]1N[C@H]1C=C(CO)[C@@H](O)[C@H](O)[C@H]1O` (stereo partly specified) [ACARBOSE] showed an IC50 [2] of 579 µM.
